{"data": "Experimental data of several laboratories", "target": "Rhodopsin kinase GRK1 (GRK1, Homo sapiens, UniProt Q15835)", "One construct used (Q15835 1-563)": "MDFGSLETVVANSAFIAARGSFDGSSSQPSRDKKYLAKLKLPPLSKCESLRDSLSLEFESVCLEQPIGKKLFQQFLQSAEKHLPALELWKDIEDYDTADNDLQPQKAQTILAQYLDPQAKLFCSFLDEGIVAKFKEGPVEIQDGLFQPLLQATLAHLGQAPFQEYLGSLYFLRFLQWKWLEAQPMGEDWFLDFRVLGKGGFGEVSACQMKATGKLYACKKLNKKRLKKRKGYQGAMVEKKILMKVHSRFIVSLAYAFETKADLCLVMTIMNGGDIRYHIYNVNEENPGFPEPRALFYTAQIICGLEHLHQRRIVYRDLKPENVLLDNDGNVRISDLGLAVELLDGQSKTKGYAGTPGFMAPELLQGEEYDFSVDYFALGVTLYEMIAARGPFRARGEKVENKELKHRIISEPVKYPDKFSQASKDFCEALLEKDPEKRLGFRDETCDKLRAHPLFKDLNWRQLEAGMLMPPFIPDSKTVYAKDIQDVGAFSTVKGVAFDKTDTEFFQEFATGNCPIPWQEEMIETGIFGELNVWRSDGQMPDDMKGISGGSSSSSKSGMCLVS", "note": "Lines come from different studies, so protocols differ."}
{"SMILES": "Cc1sc(C(=O)NC2COC2)cc1-n1cc(NC(=O)Nc2c(F)cccc2Cl)cn1", "test": "enzyme activity, inhibitor", "setting": "10 µM", "endpoint": "remaining activity", "result": "113%"}
{"SMILES": "Cn1c2c(Cl)c(Cl)ccc2c2cn[nH]c(=O)c21", "test": "thermal stability, DSF", "setting": "10 µM", "endpoint": "ΔTm", "result": "1.3 °C"}
{"SMILES": "Cc1cc(NC(=O)c2cccc(S(F)(F)(F)(F)F)c2)cc(-n2ccn3nc(-c4cccnc4)cc23)c1", "test": "cell-free assay, competition with immobilised ligand", "setting": "1 µM", "endpoint": "remaining binding", "result": "50.4%"}
{"SMILES": "Cc1ccc(C(=O)NCc2ccsc2)cc1C#Cc1cn(C(C)C)c2ncnc(N)c12", "test": "enzyme activity, inhibitor", "setting": "1 µM", "endpoint": "activity vs control", "result": "106%"}
{"SMILES": "NS(=O)(=O)c1cc(NC(=O)Cc2ccccc2)ccc1Oc1cccc(Cl)c1", "test": "cell-free assay, competition with immobilised ligand", "setting": "1 µM", "endpoint": "remaining binding", "result": "83%"}
{"SMILES": "CC(C)(O)[C@H]1CC[C@H](Nc2ccc3ncc(-c4cccc(C(F)(F)F)c4)n3n2)CC1", "test": "enzyme activity, inhibitor", "setting": "1 µM", "endpoint": "remaining activity", "result": "89.2%"}
{"SMILES": "Cn1c2c(c3ccc(Cl)c(Cl)c31)C(C#N)C1(CCNCC1)NC2=O (racemic)", "test": "thermal stability, DSF", "setting": "10 µM", "endpoint": "ΔTm", "result": "2.4 °C"}
{"SMILES": "CC(C)CC(=O)N1CCc2nc(-c3ccc(Br)cc3)nc(N(C)Cc3ccccc3)c2C1", "test": "cell-free assay, competition with immobilised ligand", "setting": "0.1 µM", "endpoint": "remaining binding", "result": "100%"}
{"SMILES": "Cc1ccc(NC(=O)c2ccc(C)c(C(F)(F)F)c2)cc1C#Cc1nn(C2CCC(O)CC2)c2ncnc(N)c12 (stereo not drawn)", "test": "cell-free assay", "setting": "10 µM", "endpoint": "remaining signal", "result": "94%"}
{"SMILES": "Cn1c2c(Cl)c(Cl)ccc2c2cc(N)[nH]c(=O)c21", "test": "thermal stability, DSF", "setting": "10 µM", "endpoint": "ΔTm", "result": "0.5 °C"}
{"SMILES": "Cc1cc(NC(=O)c2cccc3cc(-c4cccc5[nH]nc(N)c45)ccc23)ccc1F", "test": "enzyme activity, inhibitor", "setting": "0.1 µM", "endpoint": "activity vs control", "result": "85%"}
{"SMILES": "N#CC1c2c([nH]c3c(Cl)c(Cl)ccc23)C(=O)NC12CCCCC2 (racemic)", "test": "thermal stability, DSF", "setting": "10 µM", "endpoint": "ΔTm", "result": "0.6 °C"}
{"SMILES": "C[C@H](c1ccc(F)cc1)N(Cc1cccc(C(=O)O)c1)C(=O)c1cnc2ccccc2c1", "test": "cell-free assay, competition with immobilised ligand", "setting": "1 µM", "endpoint": "remaining binding", "result": "100%"}
{"SMILES": "Cn1c2c(c3ccc(Cl)c(Cl)c31)C(C#N)C1(CCCCC1)NC2=O (racemic)", "test": "thermal stability, DSF", "setting": "10 µM", "endpoint": "ΔTm", "result": "0.1 °C"}
{"SMILES": "O=C(Nc1cnn(-c2csc(C(=O)NC3COC3)c2)c1)Nc1c(F)cccc1Cl", "test": "enzyme activity, inhibitor", "setting": "5 µM", "endpoint": "remaining activity", "result": "92.9%"}
